Consider 49 molecules from ChEMBL document CHEMBL5346944, “Development of a 2,4-Diaminothiazole Series for the Treatment of Human African Trypanosomiasis Highlights the Importance of Static-Cidal Screening of Analogues” (J Med Chem, 2023).

Data set [1] is described as follows: Metabolic stability in CD1 mouse liver microsomes assessed as intrinsic clearance by UPLC-MS/MS analysis. It is filed as ADME. An outline of the steps: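 Compound at 0.5 μM incubated with female CD1 mouse liver microsomes (0.5 mg mL-1, 50 mM potassium phosphate pH 7.4). Reaction started with excess NADPH. Aliquots taken at 0, 3, 6, 9, 15, 30 min and quenched in acetonitrile with internal standard, then analysed by UPLC-MS/MS.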

Data set [2] is described as follows: Kinetic aqueous solubility of the compound in DMSO by laser nephelometry. In kind it is physicochemical. The following applies: read-out: Kinetic_solubility.
The nature of data set [3]: Antiproliferative activity against human MRC5 cells in presence of 5% Co2 incubated for 69 hrs followed by resazurin addition further incubated for 4 hrs. It is filed as toxicity, cell-based.
Data set [4] can be described thus: Selectivity index, ratio of EC50 for human MRC-5 cells to EC50 for bloodstream-form Trypanosoma brucei. In kind it is toxicity. The following applies: read-out: Selectivity Index.
For data set [5], the system named is Trypanosoma brucei. The experiment in a line: Antiparasitic activity against bloodstream-form Trypanosoma brucei in presence of 5% Co2 incubated for 69 hrs followed by resazurin addition further incubated for 4 hrs. It is filed as functional, organism-based.
Data set [6] can be described thus: Metabolic stability in human liver microsomes assessed as intrinsic clearance by UPLC-MS/MS analysis. It is filed as ADME.
The test system of data set [7] is Trypanosoma brucei. The experiment in a line: Antiparasitic activity against bloodstream-stage Trypanosoma brucei measured after 73 hrs by resazurin assay. It is filed as functional, organism-based.
Data set [8] is described as follows: Selectivity ratio of IC50 for inhibition of Trypanosoma brucei GSK3 to EC50 for antiparasitic activity against bloodstream-stage Trypanosoma brucei. It is filed as toxicity.

As to `Nc1nc(NC2CCCCC2)sc1C(=O)c1ccncc1`, in data set [1], the CLH is 4.1 mL/min/g. In the case of `CC(OCC(=O)c1sc(Nc2ccc(Cl)cc2)nc1N)C(F)(F)F` (centres undefined), the solubility kinetic in data set [2] is > 0.1 mg/mL. Moreover, the EC50 at 69 h in data set [3] was 50 µM. Further, the CLH in data set [1] was 5.3 mL/min/g. For the molecule `C[C@@H]1CN(CC(=O)c2sc(Nc3ccc(F)c(F)c3)nc2N)C[C@H](C)O1`, in data set [4], the selectivity ratio is 1000. Besides, in data set [5], the EC50 was found to be 0.05 µM. For the same molecule, the EC50 at 69 h in data set [3] worked out at 50 µM. The CLH in data set [1] is 8.1 mL/min/g. As to `CC(OCC(=O)c1sc(Nc2ccc(F)c(F)c2)nc1N)C(F)(F)F` (centres undefined), the EC50 at 69 h in data set [3] was determined as 50 µM. For the same molecule, in data set [1], the CLH was 7.4 mL/min/g. `Nc1nc(NC2CCCCC2)sc1C(=O)c1c(Cl)cccc1Cl`: the CLH in data set [1] came to 4.1 mL/min/g. As to `CC(C)CC(=O)c1sc(Nc2ccc(F)c(F)c2)nc1N`, the values for the CLH in data set [1] and in data set [6] were 5.9 mL/min/g and 3.2 mL/min/g, respectively. `CC(C)(C)CC(=O)c1sc(Nc2ccc(F)c(F)c2)nc1N`: the CLH in data set [1] stood at 4.6 mL/min/g. Take `CC(OCC(=O)c1sc(Nc2ccc3c(c2)OC(F)(F)O3)nc1N)C(F)(F)F` (centres undefined): the solubility kinetic in data set [2] was > 0.1 mg/mL. Also, the EC50 at 69 h in data set [3] is 50 µM. Further, in data set [1], the CLH stood at 5 mL/min/g. For `O=C(c1cnc(NC2CCCCC2)s1)C1CCCCC1`, the CLH in data set [1] was 15 mL/min/g. On the same count and under the same terms, the result for `Nc1nc(NC2CCCCC2)sc1C(=O)c1cc(F)cc(F)c1` reads 3.6 mL/min/g. On to `CC(OCC(=O)c1sc(Nc2ccc(C(F)(F)F)nc2)nc1N)C(F)(F)F` (centres undefined), for which the EC50 at 69 h in data set [3] came to 50 µM. For the molecule `CC1CCCN1CC(=O)c1sc(Nc2ccc(F)c(F)c2)nc1N` (centres undefined), the EC50 at 69 h in data set [3] worked out at 50 µM. For the same molecule, the CLH in data set [1] turned out to be 5.2 mL/min/g. Take `CC(C)(C)OCC(=O)c1sc(Nc2ccc(F)c(F)c2)nc1N`: the EC50 at 69 h in data set [3] worked out at 50 µM. Take `Nc1nc(Nc2ccc(F)c(F)c2)sc1C(=O)CN1CCCCC1`: the CLH in data set [1] turned out to be 7.7 mL/min/g. `CC(C)(C)C(=O)c1sc(NC2CCCCC2)nc1N`: the EC50 in data set [7] stood at 0.26 µM. The “Ratio IC50/EC50” value in data set [8] is given as 70. Also, in data set [1], the CLH is 2.5 mL/min/g.

Regarding `CCOCC(=O)c1sc(Nc2ccc(F)c(F)c2)nc1N`, in data set [3], the concentration for a half-maximal effect (EC50) at 69 h stood at 50 µM. On the same count and under the same terms, then `Nc1nc(Nc2ccc(F)c(F)c2)sc1C(=O)COC(CF)CF`, with 50 µM. For `Nc1nc(NC2CCCCC2)sc1C(=O)c1ccc(C(F)(F)F)cc1`, the CLH in data set [1] stood at 1.4 mL/min/g. `CC(OCC(=O)c1sc(Nc2ccc(C(F)(F)F)cc2)nc1N)C(F)(F)F` (centres undefined): the solubility kinetic in data set [2] was > 0.1 mg/mL. In addition, the CLH in data set [1] is 2.3 mL/min/g. Take `Nc1nc(NC2CCCC(O)C2)sc1C(=O)c1c(F)cccc1F` (centres undefined): in data set [1], the CLH amounted to 1.8 mL/min/g. For `Nc1nc(Nc2ccc(F)c(F)c2)sc1C(=O)CN1CCOCC1`, the selectivity ratio in data set [4] amounted to 2000. The EC50 at 69 h in data set [3] was found to be 50 µM. In data set [1], the CLH was 4.7 mL/min/g. As to `Nc1nc(NC2CCCCC2)sc1C(=O)c1ccc(OC(F)F)cc1`, the selectivity ratio in data set [4] stood at 267. Further, the figures for the CLH in data set [1] and in data set [6] were 2.9 mL/min/g and 0.8 mL/min/g, respectively. `Nc1nc(NC2CCCCC2)sc1C(=O)C1CCCCC1`: the CLH in data set [1] amounted to 8.9 mL/min/g. Turning to `COc1ccc(Nc2nc(N)c(C(=O)COC(C)C(F)(F)F)s2)cn1` (centres undefined), the solubility kinetic in data set [2] is > 0.1 mg/mL. Moreover, the EC50 at 69 h in data set [3] is 50 µM. In data set [1], the CLH was found to be 9 mL/min/g. Turning to `CC(C)OCCC(=O)c1sc(Nc2ccc(F)c(F)c2)nc1N`, in data set [3], the concentration for a half-maximal effect (EC50) at 69 h is 50 µM. `COC(C)(C)CC(=O)c1sc(Nc2ccc(F)c(F)c2)nc1N`: the EC50 at 69 h in data set [3] turned out to be 50 µM. For the same molecule, in data set [1], the CLH amounted to 6.1 mL/min/g. Consider `Nc1nc(NC2CCCCC2)sc1C(=O)c1ccc(F)c(F)c1`, for which, in data set [1], the CLH stood at 12 mL/min/g. Regarding `Nc1nc(NC2CCCCC2)sc1C(=O)C1CCC1`, the selectivity ratio in data set [4] worked out at 5. Further, in data set [1], the CLH stood at 21 mL/min/g. Take `Nc1nc(Nc2ccc(F)c(F)c2)sc1C(=O)CN1C[C@H]2CC[C@@H](C1)O2`: in data set [3], the EC50 at 69 h amounted to 50 µM. The CLH in data set [1] is 8.8 mL/min/g. As to `Nc1nc(Nc2ccc(F)c(F)c2)sc1C(=O)COC1CC(F)(F)C1(F)F` (centres undefined), the CLH in data set [1] was 5.2 mL/min/g.

`Nc1nc(Nc2ccc(F)c(F)c2)sc1C(=O)CCN1CCOCC1`: the CLH in data set [1] worked out at 1.2 mL/min/g. Still for that read-out and setting: then `Nc1nc(NC2CCCCC2)sc1C(=O)c1ccc(F)cc1`, with 4.9 mL/min/g; and `CC(C)C(=O)c1sc(NC2CCCCC2)nc1N`, with 0.5 mL/min/g; and `CC(OCC(=O)c1sc(Nc2ccn(C)n2)nc1N)C(F)(F)F` (centres undefined), with 10.8 mL/min/g. The same measure, in the same setting: the result for `Nc1nc(Nc2ccc(F)c(F)c2)sc1C(=O)CN1CCCC(F)(F)C1` reads 33 mL/min/g. For `CC(C)OCC(=O)c1sc(Nc2ccc(F)c(F)c2)nc1N`, the EC50 at 69 h in data set [3] stood at 50 µM. Also, in data set [1], the CLH was 9.3 mL/min/g.

`Nc1nc(Nc2ccc(F)c(F)c2)sc1C(=O)CN1CCCC1C(F)(F)F` (centres undefined): the CLH in data set [1] was 26 mL/min/g. For `Nc1nc(Nc2ccccc2)sc1C(=O)c1ccccc1`, the CLH in data set [1] is 12 mL/min/g; in data set [6] it was < 0.5 mL/min/g.

On to `Nc1nc(Nc2ccc(F)c(F)c2)sc1C(=O)COC1CCC1`, for which the 50% effective concentration (EC50) at 69 h in data set [3] is 50 µM. In data set [1], the CLH was determined as 9 mL/min/g. On to `Nc1nc(NC2CCCCC2)sc1C(=O)c1ccccc1F`, for which the EC50 at 69 h in data set [3] is 2 µM. Also, the CLH in data set [1] worked out at 9.7 mL/min/g. On to `CC(C)CC(=O)c1sc(Nc2ccc(F)cc2)nc1N`, for which, in data set [1], the CLH amounted to 8 mL/min/g.

For the molecule `Nc1nc(NC2CCCCC2)sc1C(=O)c1ccccc1C(F)(F)F`, the CLH in data set [1] amounted to 14 mL/min/g. Consider `COC(C)(C)C(=O)c1sc(NC2CCCCC2)nc1N`, for which the CLH in data set [1] stood at 3.8 mL/min/g. With `Nc1nc(Nc2ccc(F)c(F)c2)sc1C(=O)CN1C[C@@H]2C[C@H]1CO2`, in data set [3], the EC50 at 69 h came out at 50 µM. In data set [1], the CLH stood at 4.1 mL/min/g. Turning to `CC(OCC(=O)c1sc(Nc2cccc(OC(F)F)c2)nc1N)C(F)(F)F` (centres undefined), the selectivity ratio in data set [4] is 2500. In addition, the solubility kinetic in data set [2] was > 0.1 mg/mL. Also, the EC50 in data set [5] amounted to 0.02 µM. In data set [3], the EC50 at 69 h worked out at 50 µM. For `Nc1nc(Nc2ccc(F)c(F)c2)sc1C(=O)CN1CCC(F)(F)CC1`, the CLH in data set [1] came to 9.3 mL/min/g.

Regarding `Nc1nc(NC2CCCCC2)sc1C(=O)c1ccc(F)cc1F`, the CLH in data set [1] came to 6.5 mL/min/g.

For `Nc1nc(Nc2ccccc2)sc1C(=O)c1ccc(F)cc1`, the CLH in data set [1] is 7.3 mL/min/g.

In the case of `Nc1nc(Nc2ccc(F)c(F)c2)sc1C(=O)CN1CCCC1`, in data set [1], the CLH was 2.1 mL/min/g.
